Screens: PubChem, several laboratories
Compounds with a hit are over-represented: about 3.6% of the library has one in this group of screens.
ATG4B inhibitor: ATG4B protease inhibitors, primary screen, biochemical, fluorescence, uHTS; Cysteine protease ATG4B (Homo sapiens), Q9Y4P1; ATG4B cleavage of LC3-PLA2, NBD-HPC fluorescence, 1 h; inhibition, % at 8.33 µM; actives 0.51% (n = 340,000); AID 504462, 2011; in the data active = inhibition above about 40%
Target sequence (Q9Y4P1 whole entry, looked up): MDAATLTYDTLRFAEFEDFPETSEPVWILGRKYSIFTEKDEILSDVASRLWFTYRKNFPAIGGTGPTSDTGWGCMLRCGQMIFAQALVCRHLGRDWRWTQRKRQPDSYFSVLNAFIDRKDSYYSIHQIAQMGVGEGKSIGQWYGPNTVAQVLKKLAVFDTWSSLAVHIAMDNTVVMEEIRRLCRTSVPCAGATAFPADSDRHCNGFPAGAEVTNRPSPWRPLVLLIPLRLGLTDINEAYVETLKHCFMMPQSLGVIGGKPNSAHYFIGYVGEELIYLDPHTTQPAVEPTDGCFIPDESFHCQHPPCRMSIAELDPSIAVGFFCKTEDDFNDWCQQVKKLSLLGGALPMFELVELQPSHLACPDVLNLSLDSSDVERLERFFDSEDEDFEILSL
UCH37 DUB inh: inhibitors of human UCH37 deubiquitinase, primary screen, biochemical, Ub-AMC cleavage, fluorescence; actives 0.33% (n = 330,000); AID 588478, 2011; inhibition, % (no concentration beside the values); purified proteasome/UCH37; Ubiquitin carboxyl-terminal hydrolase isozyme L5 (Homo sapiens), Q9Y5K5;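 active = mean inhibition over replicate wells above about 20%, limit read from the data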
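Signal – fluorescence, ex 355 nm, em 460 nm · System – Proteasome-bound UCH37 · Input – 0.15 nM proteasome as dispensed · Timing – 30 min preincubation with enzyme, 25 min cleavage at room temperature · Read-out basis – percent inhibition of cleavage signal versus uninhibited and no-proteasome wells · Medium – Tris-HCl pH 7.4 with ATP-MgCl2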
SENP1 FRET inh: human SENP1 catalytic domain inhibitors, primary screen, biochemical, FRET, uHTS. Sentrin-specific protease 1 (Homo sapiens), Q9P0U3. inhibition, % at 10 µM. AID 624204, 2012. actives 0.21% (n = 360,000). recombinant SENP1 catalytic domain, CyPet-SUMO1-YPet FRET cleavage;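 active = inhibition at least 30% at 10 µM, raw YFP signal under a set limit, fluorescence ratio 0.5 to 1.5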
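System: Recombinant human SENP1 catalytic domain, His6-tagged | Incubation: Enzyme reaction for 50 min at room temperature, dark | Medium: Tris pH 8 with BME, BSA, NP40 and catalase | Also added: 25 nM SUMO1 FRET substrate | Compound: 10 µM single point, 0.5% DMSO | Measured by: FRET fluorescence in CFP and YFP emission channels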
NadD block: inhibitors of S. aureus NadD, primary screen, biochemical, colorimetric, uHTS. inhibition, % at 20 µM. Nicotinate-nucleotide adenylyltransferase NadD (Staphylococcus aureus N315). actives 0.78% (n = 360,000). purified NadD enzyme, colorimetric absorbance read-out; in the data active = inhibition above about 26%
NR3A LBD binder: binders of NR3A ligand-binding domain, primary screen, biophysical, differential scanning fluorimetry, uHTS; Glutamate receptor ionotropic, NMDA 3A (GRIN3A) ligand-binding domain; NR3A LBD differential scanning fluorimetry, Tm shift; 0% = protein alone, 100% = glycine-bound protein; Tm shift relative to glycine control, % at 25 µM; actives 2.5% (n = 340,000);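 active = melting temperature shift of at least 10% of the positive control shift, at one fixed dose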
Numbers stand for hits; . = inactive; / = not tested or not shown.

SMILES	ATG4B inhibitor	UCH37 DUB inh	SENP1 FRET inh	NadD block	NR3A LBD binder
CCc1nnc(NS(=O)(=O)c2ccc(N=Cc3c(C)[nH]n(-c4cccc(Cl)c4)c3=O)cc2)s1	.	.	.	.	20
Cc1cc(C)n2c(SCC(O)=C(C#N)c3nc4ccccc4[nH]3)nnc2n1	.	.	.	.	.
CC(=O)Nc1c(S(=O)(=O)c2ccccc2)c2nc3ccccc3nc2n1Cc1ccccc1	.	.	.	.	.
Nc1n[nH]c(N)c1N=Nc1ccccc1	.	.	.	.	.
CCOc1cc(C=NNC(=O)c2ccc(CN3CCOCC3)cc2)ccc1OC	/	.	/	/	/
Cc1cc(C)c(OCC(=O)NN=Cc2ccco2)c(C)c1	/	.	/	/	/
CC1(C)CNc2cc([N+](=O)[O-])ccc2S1	.	25.7	.	.	.
O=C(Nc1cccc(Cl)c1)Nc1nc(-c2ccccc2)cs1	.	/	.	.	31
O=S(=O)(c1ccc(Cl)cc1)N1CCN(C(=S)NCC2CCCO2)CC1 (stereo not drawn)	.	.	.	.	11
CSc1nc2ccccc2cc1/C=C(\C#N)c1cccc(C)c1	.	/	.	.	.
CNC(=O)C1CCN(S(=O)(=O)c2c(C)noc2/C=C/c2ccc(C)cc2)CC1	.	.	.	.	79.3
Cc1ccc(NC2=CC(=NS(=O)(=O)c3cccs3)c3ccccc3C2=O)cc1C	/	.	/	/	/
N#CC(=Cc1ccc(-c2ccccc2)cc1)C(=O)c1ccccc1	/	/	.	.	/
Cc1cccc(C(=O)Nc2ccc(C(=O)N/N=C/c3ccc4c(c3)OCO4)cc2)c1	.	/	.	.	24
COc1ccc(C(=O)Nc2ccc(S(=O)(=O)NC(C)=O)cc2)cc1[N+](=O)[O-]	.	.	.	.	.
O=C(Nc1ccccc1)Nc1ccc(Br)cc1F	.	.	.	.	12
Cc1cc(Cl)ccc1OC(C)C(=O)Nc1ccc(S(=O)(=O)Nc2cnc3ccccc3n2)cc1 (stereo not drawn)	.	.	.	.	14
COC(=O)COc1ccc(-c2ccccc2)cc1C=O	.	.	.	.	.
CCOC(=O)/C(=N/Nc1ccccc1)c1csc(Nc2ccccc2)n1	.	/	.	.	26
O=[N+]([O-])c1cc(-c2ccn[nH]2)ccc1Cl	.	.	.	.	15
Nc1n[nH]c(N)c1N=Nc1ccccc1F	.	.	.	.	32
O=C(CCS(=O)(=O)c1ccccc1)Nc1ccc(-c2nc3ccccc3s2)c(O)c1	.	/	.	.	15
